ChEMBL document CHEMBL1629690, “Development of hexadecyloxypropyl tenofovir (CMX157) for treatment of infection caused by wild-type and nucleoside/nucleotide-resistant HIV” (Antimicrob Agents Chemother, 2010)

Columns and labels:
Type in all cases: cell-based
[1] = Cytotoxicity against human dendritic cells after 24 hrs by XTT assay
Summary of the method: (§1)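 Six-concentration growth-inhibition test: 10 to 0.032 μM for the prodrug and TDF, up to 100 μM for TFV, with Triton X-100 run in parallel. Cell lines were split 1:2 the day before and seeded at 5 × 10^3 to 2 × 10^4 cells/well, with adherent lines left overnight. Dendritic cells were derived with GM-CSF/IL-4 for 7 days, then LPS 10 ng/ml for 2 days. Viability was read by XTT.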

CEM-SS = assay: Cytotoxicity against human CEM-SS cells after 24 hrs by XTT assay; summary of the method: as §1
[2] = Cytotoxicity against human HuH7 cells after 24 hrs by XTT assay; settings: huh-7, 24 h; summary of the method: as §1
[3] = Cytotoxicity against human ME180 cells after 24 hrs by XTT assay; settings: me-180, 24 h; summary of the method: as §1
PBMC = assay: Cytotoxicity against PHA/IL-2-stimulated human PBMC after 24 hrs by XTT assay; summary of the method: as §1
HeLa = assay: Cytotoxicity against human HeLa cells after 24 hrs by XTT assay; summary of the method: as §1
HepG2 = assay: Cytotoxicity against human HepG2 cells after 24 hrs by XTT assay; settings: hepg2, 24 h; summary of the method: as §1

Measured: Activity

CC(C)OC(=O)OCOP(=O)(CO[C@H](C)Cn1cnc2c(N)ncnc21)OCOC(=O)OC(C)C.O=C(O)/C=C/C(=O)O [TENOFOVIR DISOPROXIL FUMARATE]
Non-toxic: all assays above
